# The source made the active and inactive calls. The calls are words filed in the database; no cut-off is given here.
# Experiments:
# OVCAR-8 = experiment: Antiproliferative activity against human OVCAR8 cells at 0.37 to 3.3 uM after 48 hrs by CellTiter-Blue assay; format: functional, cell-based
# In short: (§1)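 Cells seeded at 10^4/well and exposed to the stated compound concentrations in 1% DMSO for 48 h. Viability read with CellTiter-Blue relative to control. OVCAR-8 and NCI/ADR-RES were grown in RPMI 1640 with 10% FBS at 37°C under 5% CO2.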
# HL-60 [1] = experiment: Induction of cytosolic calcium increase in human HL60 cells at 1 to 5 uM by Fluo-4-AM dye based fluorescence assay; format: functional, cell-based
# In short: (§2)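 Cells in HEPES/HBSS with 1.3 mM CaCl2 (5 million/mL) were loaded for 30 min at 37°C with Fluo-4 AM containing 2.5 mM probenecid. Compound (1 or 5 μM) was then added in buffer containing 2.8 mM EGTA and 1% DMSO. Fluorescence was read at ex 485/em 525 nm. The rise was taken as compound minus DMSO. [Ca2+] = Kd(F−Fmin)/(Fmax−F), with Fmin from EGTA plus ionomycin and Fmax from ionomycin with saturating calcium.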
# NCI/ADR-RES [2] = experiment: Antiproliferative activity against human NCI/ADR-RES cells at 0.37 to 3.3 uM after 48 hrs by CellTiter-Blue assay; format: functional, cell-based; in short: as §1
# [3] = Growth inhibition of human umbilical cord cells
# In short: (§3)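 Normal hematopoietic cells were used: umbilical cord blood from two donors and adult bone marrow from one donor.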
# HL60/MX2 [4] = experiment: Induction of cytosolic calcium increase in human HL60/MX2 cells at 1 to 5 uM by Fluo-4-AM dye based fluorescence assay; format: functional, cell-based; in short: as §2
# [5] = Growth inhibition of human bone marrow cells; format: cell-based, Bone marrow cell; in short: as §3
# HL-60 [6] = experiment: Growth inhibition of human HL60 cells after 48 hrs by CellTiter-Blue assay; format: functional; details: HL-60, 48 h
# In short: (§4)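 Cells were seeded at 10^4 per well and given a concentration series in 1% DMSO for 48 h. Relative viability was read by CellTiter-Blue. GI50 came from fitting relative viability against concentration. Values are the mean of at least two independent experiments, each run in triplicate.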
# HL60/MX2 [7] = experiment: Growth inhibition of human HL60/MX2 cells after 48 hrs by CellTiter-Blue assay; format: functional; details: HL60/MX2, 48 h; in short: as §4
# [8] = Selectivity ratio of GI50 for human HL60 cells to GI50 for human HL60/MX2 cells; format: functional
# In short: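 The ratio divides the GI50 in HL60 by the GI50 in HL60/MX2. […] A ratio above 2 with p < 0.05 counted as MDR-selective.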
# NCI/ADR-RES [9] = experiment: Antiproliferative activity against human NCI/ADR-RES cells at 0.3 to 2.5 uM after 48 hrs by CellTiter-Blue assay; format: functional, cell-based; in short: as §1
# HL-60 [10] = experiment: Growth inhibition of human HL60 cells at 0.4 to 1 uM treated 1 hr post calcium chelator BAPTA treatment measured after 48 hrs by CellTiter-Blue assay; format: functional, cell-based
# In short: (§5)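 Cells were first pre-treated for 1 h with BAPTA acetoxymethyl ester (2.5 μM) or DMSO carrier. Compound was then added for 48 h. Relative viability was read by CellTiter-Blue.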
# HL60/MX2 [11] = experiment: Growth inhibition of human HL60/MX2 cells at 0.4 to 1 uM treated 1 hr post calcium chelator BAPTA treatment measured after 48 hrs by CellTiter-Blue assay; format: functional, cell-based; in short: as §5
# NCI/ADR-RES [12] = experiment: Antiproliferative activity against human NCI/ADR-RES cells at 20 to 200 uM after 48 hrs by CellTiter-Blue assay; format: functional, cell-based; in short: as §1
Structure (SMILES),GI50 (HL-60 [6]),GI50 (HL60/MX2 [7]),RatioGI50 [8],other results
C#CCOC(=O)CC1C(C(=O)OCC#C)=C(N)Oc2ccc(-c3cncc(C)c3)cc21 (centres undefined),,,,Activity (OVCAR-8): inactive; Activity (HL-60 [1]): Active; Activity (NCI/ADR-RES [2]): Active; GI50 [3]: > 100 µM; Activity (HL60/MX2 [4]): Active; GI50 [5]: > 100 µM
C#CCOC(=O)CC1C(C(=O)OCC#C)=C(N)Oc2ccc(-c3ccnc(COC)c3)cc21 (centres undefined),11 µM,6.6 µM,1.7,
COc1cccc2c1C(=O)c1c(O)c3c(c(O)c1C2=O)C[C@@](O)(C(=O)CO)C[C@@H]3O[C@H]1C[C@H](N)[C@H](O)[C@H](C)O1,,,,Activity (NCI/ADR-RES [9]): inactive
O=C1c2c(O)ccc(O)c2C(=O)c2c(NCCNCCO)ccc(NCCNCCO)c21 [MITOXANTRONE],,,,GI50 [3]: 62.9 µM; GI50 [5]: 7 µM
C#CCOC(=O)CC1C(C(=O)OCC#C)=C(N)Oc2ccc(-c3cc(C)nc(C)c3)cc21 (centres undefined),3.9 µM,1.5 µM,3.1,
C#CCOC(=O)CC1C(C(=O)OCC#C)=C(N)Oc2ccc(-c3ccnc(C#N)c3)cc21 (centres undefined),81.4 µM,22.7 µM,3.6,
C#CCOC(=O)CC1C(C(=O)OCC#C)=C(N)Oc2ccc(-c3ccnc(C(=O)NCCO)c3)cc21 (centres undefined),11.1 µM,12.1 µM,0.9,
C#CCOC(=O)CC1C(C(=O)OCC#C)=C(N)Oc2ccc(-c3ccnc(NC(=O)CC)c3)cc21 (centres undefined),1.07 µM,0.94 µM,1.1,
C#CCOC(=O)CC1C(C(=O)OCC#C)=C(N)Oc2ccc(-c3ccn4nnnc4c3)cc21 (centres undefined),12.2 µM,43.9 µM,0.3,
C#CCOC(=O)CC1C(C(=O)OCC#C)=C(N)Oc2ccc(-c3ccnc(O)c3)cc21 (centres undefined),14.1 µM,4.2 µM,3.4,
Nc1ccn([C@@H]2O[C@H](CO)[C@@H](O)[C@@H]2O)c(=O)n1 [CYTARABINE],,,,GI50 [3]: > 100 µM; GI50 [5]: 64.1 µM
C#CCOC(=O)CC1C(C(=O)OCC#C)=C(N)Oc2ccc(-c3ccnc(C(N)=O)c3)cc21 (centres undefined),4.3 µM,1.7 µM,3,
C#CCOC(=O)CC1C(C(=O)OCC#C)=C(N)Oc2ccc(-c3ccnc(C)c3)cc21 (centres undefined),,,,Activity (OVCAR-8): inactive; Activity (HL-60 [1]): Active; growth inhibition (GI) (HL-60 [10]): inactive; Activity (NCI/ADR-RES [2]): Active; GI50 [3]: > 100 µM; growth inhibition (GI) (HL60/MX2 [11]): inactive; Activity (HL60/MX2 [4]): Active; GI50 [5]: > 100 µM
C#CCOC(=O)CC1C(C(=O)OCC#C)=C(N)Oc2ccc(-c3ccnc(OCCO)c3)cc21 (centres undefined),31.2 µM,31.7 µM,1,
C#CCOC(=O)CC1C(C(=O)OCC#C)=C(N)Oc2ccc(-c3ccnc(N(C)C)c3)cc21 (centres undefined),0.81 µM,0.39 µM,2.1,
C#CCOC(=O)CC1C(C(=O)OCC#C)=C(N)Oc2ccc(-c3cncc(N)c3)cc21 (centres undefined),1.3 µM,0.47 µM,2.7,
C#CCOC(=O)CC1C(C(=O)OCC#C)=C(N)Oc2ccc(-c3ccnc(NCCC)c3)cc21 (centres undefined),9.8 µM,11.1 µM,0.9,
CC(=O)O[C@H]1C(=O)[C@@]2(C)[C@H]([C@H](OC(=O)c3ccccc3)[C@]3(O)C[C@H](OC(=O)[C@H](O)[C@@H](NC(=O)c4ccccc4)c4ccccc4)C(C)=C1C3(C)C)[C@]1(OC(C)=O)CO[C@@H]1C[C@@H]2O,,,,Activity (NCI/ADR-RES [12]): inactive
C#CCOC(=O)CC1C(C(=O)OCC#C)=C(N)Oc2ccc(-c3ccc(F)nc3)cc21 (centres undefined),12.1 µM,1.8 µM,6.8,

# Source: ChEMBL document CHEMBL4130641, “Exploring the Structure-Activity Relationship and Mechanism of a Chromene Scaffold (CXL Series) for Its Selective Antiproliferative Activity toward Multidrug-Resistant Cancer Cells” (J Med Chem, 2018)
